According to article PMC3304100 (Molecular Pharmaceutics, 2011):

Assays:
[1] = test system: rat gut wall; experiment: In situ single-pass intestinal perfusion in rats; format: in vivo; settings: pH 5.5, n=4, metoprolol co-perfused as reference
How it was run: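 Fasted (12–18 h) male Wistar rats (250–280 g), ketamine-xylazine im. ~10 cm jejunal, mid-intestinal or ileal segment cannulated and perfused at 0.18 ml/min with pH 5.5 MES buffer, 290 mosm/l, containing phenol red and metoprolol. Drug concentration = highest oral dose/250 ml. After 1 h to steady state, outlet sampled every 10 min for 1 h; HPLC. Peff by plug-flow model, water-flux corrected, R 0.2 cm.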

[2] = cited from earlier work
[3] = target: T1, hPepT1 (Homo sapiens, UniProt P46059); experiment: Uptake in hPepT1 transfected vs non-transfected HeLa cells; format: cell-based; settings: 1mM, pH 6.0, 45 min, 37°C, n=3
T1 sequence (P46059 1-708): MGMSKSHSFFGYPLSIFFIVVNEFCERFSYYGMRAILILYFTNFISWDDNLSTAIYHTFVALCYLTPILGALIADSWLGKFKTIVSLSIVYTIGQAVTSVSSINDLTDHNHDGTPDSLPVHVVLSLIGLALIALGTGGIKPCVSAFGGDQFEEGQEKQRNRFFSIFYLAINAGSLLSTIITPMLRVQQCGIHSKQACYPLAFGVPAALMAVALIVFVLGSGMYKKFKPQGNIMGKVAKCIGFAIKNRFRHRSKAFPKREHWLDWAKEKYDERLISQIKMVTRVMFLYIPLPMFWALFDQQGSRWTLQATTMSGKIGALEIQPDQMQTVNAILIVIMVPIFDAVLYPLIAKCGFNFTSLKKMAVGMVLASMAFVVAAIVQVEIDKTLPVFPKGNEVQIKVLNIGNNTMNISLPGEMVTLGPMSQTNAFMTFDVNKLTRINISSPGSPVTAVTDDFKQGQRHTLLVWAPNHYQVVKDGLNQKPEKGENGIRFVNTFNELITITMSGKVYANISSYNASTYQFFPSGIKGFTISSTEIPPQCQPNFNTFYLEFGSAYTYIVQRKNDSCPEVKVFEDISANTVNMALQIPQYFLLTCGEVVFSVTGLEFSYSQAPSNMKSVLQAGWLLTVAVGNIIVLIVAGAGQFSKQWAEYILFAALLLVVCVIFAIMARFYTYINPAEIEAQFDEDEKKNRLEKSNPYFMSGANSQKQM
How it was run: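 HeLa cells transduced with hPepT1-carrying adenovirus and used two days post-infection; non-transfected HeLa cells served as control. Cells were washed with pH 6.0 uptake buffer, then exposed to test compound (1mM) in uptake buffer at 37°C for 45 min and washed ice-cold. They were extracted in methanol:water (50:50) for 1 h at room temperature, and the supernatant was filtered and quantified by LC-MS. Sample protein was measured by DC assay against a BSA standard.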

SMILES	Effective permeability (Peff), in words [1]	Absolute oral availability [2]	Uptake in HeLa/hPepT1 cells compared to non-transfected HeLa cells [3]
CC(=O)N[C@H]1[C@H]([C@H](O)[C@H](O)CO)OC(C(=O)O)=C[C@@H]1N=C(N)N [Zanamivir]	absolutely no permeability	approximately 2%	–
CC(C)[C@H](N)C(=O)OCCOCn1cnc2c(=O)[nH]c(N)nc21 [Valacyclovir]	–	–	~ 5 fold
